Measured values: ChEMBL document CHEMBL1152556, “Omega-conotoxin GVIA mimetics based on an anthranilamide core: effect of variation in ammonium side chain lengths and incorporation of fluorine” (Bioorg Med Chem, 2009)

Target: Voltage-dependent N-type calcium channel subunit alpha-1B (Rattus norvegicus, UniProt Q02294)
Assay: Displacement of [125I]GVIA from Cav2.2 channel in rat brain by scintillation counting
Assay type: tissue-based
Conditions: not given; call rule not given here
In short: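 Radioligand displacement run in triplicate at room temperature on crude rat brain membrane (8 lg per well, added last) with 125I-GVIA tracer. Buffer: 20 mM HEPES, 75 mM NaCl, 0.2 mM EDTA, 0.2 mM EGTA, leupeptin, aprotinin, 0.1% BSA, pH 7.4. Shaken 1 h, then filtered on PEI-soaked glass fibre and washed with HEPES/125 mM NaCl, pH 7.4. Filter-bound counts read.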

Voltage-dependent N-type calcium channel subunit alpha-1B, sequence (Q02294 whole entry): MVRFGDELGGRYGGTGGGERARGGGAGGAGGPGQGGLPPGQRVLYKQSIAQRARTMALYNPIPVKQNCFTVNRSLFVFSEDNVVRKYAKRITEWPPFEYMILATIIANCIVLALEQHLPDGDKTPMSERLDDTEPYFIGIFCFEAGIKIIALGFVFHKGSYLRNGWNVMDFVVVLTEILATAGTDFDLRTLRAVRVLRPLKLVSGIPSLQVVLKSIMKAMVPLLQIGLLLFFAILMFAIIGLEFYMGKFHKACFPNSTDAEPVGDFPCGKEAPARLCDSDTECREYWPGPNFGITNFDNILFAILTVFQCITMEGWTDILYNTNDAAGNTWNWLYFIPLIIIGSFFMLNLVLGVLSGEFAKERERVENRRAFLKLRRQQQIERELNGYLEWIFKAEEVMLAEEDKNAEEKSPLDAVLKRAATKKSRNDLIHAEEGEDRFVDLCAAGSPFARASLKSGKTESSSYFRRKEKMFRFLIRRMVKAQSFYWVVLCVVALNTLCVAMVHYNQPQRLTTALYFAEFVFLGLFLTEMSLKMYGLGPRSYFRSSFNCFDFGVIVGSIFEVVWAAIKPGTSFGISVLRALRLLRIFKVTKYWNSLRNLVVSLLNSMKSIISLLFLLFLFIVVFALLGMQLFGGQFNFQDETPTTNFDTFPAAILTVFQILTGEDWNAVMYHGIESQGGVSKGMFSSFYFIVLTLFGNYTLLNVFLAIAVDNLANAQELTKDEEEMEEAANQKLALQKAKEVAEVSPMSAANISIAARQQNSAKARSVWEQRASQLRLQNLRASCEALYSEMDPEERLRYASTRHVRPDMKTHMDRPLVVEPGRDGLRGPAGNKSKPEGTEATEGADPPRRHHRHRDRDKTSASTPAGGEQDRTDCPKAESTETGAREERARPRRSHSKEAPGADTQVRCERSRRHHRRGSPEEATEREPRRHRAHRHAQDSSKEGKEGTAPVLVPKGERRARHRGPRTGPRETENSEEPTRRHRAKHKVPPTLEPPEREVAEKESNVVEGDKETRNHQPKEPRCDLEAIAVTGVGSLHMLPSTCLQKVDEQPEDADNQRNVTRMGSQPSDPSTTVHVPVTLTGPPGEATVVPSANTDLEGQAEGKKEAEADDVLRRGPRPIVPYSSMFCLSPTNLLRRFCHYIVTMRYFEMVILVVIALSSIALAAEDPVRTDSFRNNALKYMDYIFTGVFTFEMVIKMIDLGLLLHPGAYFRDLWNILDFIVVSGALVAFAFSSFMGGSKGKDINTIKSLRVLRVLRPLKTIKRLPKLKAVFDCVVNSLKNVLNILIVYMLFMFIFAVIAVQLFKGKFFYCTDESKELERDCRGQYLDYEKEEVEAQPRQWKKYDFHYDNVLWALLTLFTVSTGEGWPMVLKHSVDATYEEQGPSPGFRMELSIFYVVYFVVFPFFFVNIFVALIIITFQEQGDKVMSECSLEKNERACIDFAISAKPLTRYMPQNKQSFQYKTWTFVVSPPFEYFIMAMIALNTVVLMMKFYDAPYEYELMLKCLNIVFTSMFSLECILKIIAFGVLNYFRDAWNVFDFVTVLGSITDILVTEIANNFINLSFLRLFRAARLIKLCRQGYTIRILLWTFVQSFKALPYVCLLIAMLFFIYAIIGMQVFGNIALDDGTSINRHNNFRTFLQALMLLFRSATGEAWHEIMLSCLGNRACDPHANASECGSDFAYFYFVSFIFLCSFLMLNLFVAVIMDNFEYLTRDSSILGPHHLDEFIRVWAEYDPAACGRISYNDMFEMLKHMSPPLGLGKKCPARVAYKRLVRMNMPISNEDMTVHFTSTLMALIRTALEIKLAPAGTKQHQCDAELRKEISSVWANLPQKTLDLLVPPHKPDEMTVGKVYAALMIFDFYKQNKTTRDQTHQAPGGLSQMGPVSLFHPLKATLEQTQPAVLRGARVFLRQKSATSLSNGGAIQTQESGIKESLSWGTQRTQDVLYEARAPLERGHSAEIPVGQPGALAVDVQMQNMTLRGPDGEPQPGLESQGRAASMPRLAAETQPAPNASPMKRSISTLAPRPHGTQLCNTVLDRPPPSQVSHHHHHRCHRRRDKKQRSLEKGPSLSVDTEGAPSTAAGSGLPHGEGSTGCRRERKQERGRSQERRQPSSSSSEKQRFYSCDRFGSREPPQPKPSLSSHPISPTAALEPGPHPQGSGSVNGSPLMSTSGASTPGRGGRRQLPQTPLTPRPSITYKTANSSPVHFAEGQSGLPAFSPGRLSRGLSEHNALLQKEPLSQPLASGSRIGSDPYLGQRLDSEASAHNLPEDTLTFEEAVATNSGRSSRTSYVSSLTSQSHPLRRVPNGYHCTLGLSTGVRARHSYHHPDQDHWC

| SMILES | EC50 |
| --- | --- |
| NCCCCCCCC(=O)Nc1ccc(OCCCN)cc1C(=O)Nc1ccc(Oc2ccc(O)cc2)cc1 | Not Active |
| NCCCCCCCC(=O)Nc1ccc(OCCCN)cc1C(=O)Nc1ccc(Oc2ccc(F)cc2)cc1 | Not Active |

Same assay, conditions: read-out: EC50

| SMILES | EC50 [µM] |
| --- | --- |
| NC(N)=NCCCCCC(=O)Nc1ccc(OCCCN=C(N)N)cc1C(=O)Nc1ccc(Oc2ccccc2)cc1 | 16 |
| NCCCCCC(=O)Nc1ccc(OCCCN)cc1C(=O)Nc1ccc(Oc2ccccc2)cc1 | 107 |
| NC(N)=NCCCCCCCC(=O)Nc1ccc(OCCCN=C(N)N)cc1C(=O)Nc1ccc(Oc2ccc(F)cc2)cc1 | 6 |
| NC(N)=NCCCCCCCC(=O)Nc1ccc(OCCCCN=C(N)N)cc1C(=O)Nc1ccc(Oc2ccccc2)cc1 | 15 |
| NC(N)=NCCCCC(=O)Nc1ccc(OCCCN=C(N)N)cc1C(=O)Nc1ccc(Oc2ccccc2)cc1 | 116 |
| NC(N)=NCCCCCCCC(=O)Nc1ccc(OCCCN=C(N)N)cc1C(=O)Nc1ccc(Oc2ccccc2)cc1 | 13 |
| NC(N)=NCCCCCCCC(=O)Nc1ccc(OCCCN=C(N)N)cc1C(=O)Nc1ccc(Oc2ccc(O)cc2)cc1 | 16 |
| NCCCCCCCC(=O)Nc1ccc(OCCCCN)cc1C(=O)Nc1ccc(Oc2ccccc2)cc1 | 90 |
| NCCCCCC(=O)Nc1ccc(OCCCCN)cc1C(=O)Nc1ccc(Oc2ccccc2)cc1 | 99 |
| NCCCCC(=O)Nc1ccc(OCCCN)cc1C(=O)Nc1ccc(Oc2ccccc2)cc1 | 77 |
| NC(N)=NCCCCCC(=O)Nc1ccc(OCCCCN=C(N)N)cc1C(=O)Nc1ccc(Oc2ccccc2)cc1 | 17 |
| NCCCCCCCC(=O)Nc1ccc(OCCCN)cc1C(=O)Nc1ccc(Oc2ccccc2)cc1 | 72 |
